Residues, ends and D or L forms follow the SMILES beside them.
Assays:
HCMV protease = settings: substrate hydrolysis, literature data; cited from earlier work
[1] = molecular target: T1, HCMV A143T/A144T protease mutant (Human cytomegalovirus, UniProt P16753, A143T/A144T); experiment: Esterase activity toward p-nitrophenol; type: biochemical; settings: for hydrolysis by HCMV protease (in words): up to 10 min at 30 °C
T1 sequence (P16753 1-256 A143T/A144T limits assumed): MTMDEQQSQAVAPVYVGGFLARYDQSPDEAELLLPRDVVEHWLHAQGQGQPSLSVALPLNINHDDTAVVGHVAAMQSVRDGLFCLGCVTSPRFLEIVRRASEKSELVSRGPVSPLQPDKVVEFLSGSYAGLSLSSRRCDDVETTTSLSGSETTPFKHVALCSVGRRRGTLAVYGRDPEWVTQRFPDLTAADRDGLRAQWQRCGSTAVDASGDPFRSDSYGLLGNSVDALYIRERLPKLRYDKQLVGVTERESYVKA
Method in brief: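 Catalytic-domain His-tagged A143T/A144T mutant, expressed in E. coli BL21(DE3) and Ni-NTA purified, 10 μg/mL, preincubated 3 min in 100 mM phosphate pH 7.4 with 0.5 M Na2SO4 and 10% glycerol. Boc-Xaa-ONp (50 μM) then added at 30 °C for up to 10 min. p-Nitrophenol release read at 405 nm every 30 s. Boc-Ala-ONp kinetics run in 50 mM Tris pH 7.4.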

[2] = Solubility of the model ester; type: physicochemical
[3] = substrate hydrolysis, 10 μg/mL protease, 50 mM Tris buffer (pH 7.4)

Molecule: N-Ac-Tbg-Tbg-Asn(NMe2)-Ala-AMC
- Km (HCMV protease): 13.2 µM
- kcat (HCMV protease): 0.035 ^b s^–1

Molecule: CC(C)CC(NC(=O)OC(C)(C)C)C(=O)Oc1ccc([N+](=O)[O-])cc1 [Boc-L-Leu-ONp]
- hydrolysis by HCMV protease (in words) ([1]; 50 μM ester, 10 μg/mL protease): not hydrolyzed

Molecule: C[C@H](NC(=O)OC(C)(C)C)C(=O)Oc1ccc([N+](=O)[O-])cc1 [Boc-L-Ala-ONp]
- specific activity relative to Boc-L-Gly-ONp and Boc-L-Phe-ONp (higher) ([1]; 50 μM ester, 10 μg/mL protease): ~5 fold
- specific activity ([1]; 50 μM ester, 10 μg/mL protease, 30 °C): 190 nmol/min/mg protein
- affinity relative to N-Ac-Tbg-Tbg-Asn(NMe2)-Ala-AMC (less) ([1]; comparison of Km values): about 10 fold
- turnover rate (kcat) relative to the peptide compound (faster) ([1]; comparison of kcat values): 10 fold
- Km [1, 3]: 163 µM
- kcat [1, 3]: 0.397 s^–1
- solubility (in words) [2]: low solubility

Molecule: CC(C)(C)OC(=O)NCC(=O)NCC(=O)Oc1ccc([N+](=O)[O-])cc1 [Boc-L-Gly-L-Gly-ONp] (HELM PEPTIDE1{[CC(C)(C)OC(=O)[*:2]].G.G.[O=[N+]([O-])c1ccc(O[*:1])cc1]}$$$$V2.0)
- hydrolysis by HCMV protease (in words) ([1]; 50 μM ester, 10 μg/mL protease): slower than that of Boc-L-Gly-ONp

Molecule: CC(C)(C)OC(=O)N[C@@H](CCC(N)=O)C(=O)Oc1ccc([N+](=O)[O-])cc1 [Boc-L-Gln-ONp]
- hydrolysis by HCMV protease (in words) ([1]; 50 μM ester, 10 μg/mL protease): not hydrolyzed

Molecule: CCC(C)C(NC(=O)OC(C)(C)C)C(=O)Oc1ccc([N+](=O)[O-])cc1 [Boc-L-Ile-ONp]
- hydrolysis by HCMV protease (in words) ([1]; 50 μM ester, 10 μg/mL protease): not hydrolyzed

Molecule: CC(C)[C@H](NC(=O)OC(C)(C)C)C(=O)Oc1ccc([N+](=O)[O-])cc1 [Boc-L-Val-ONp]
- hydrolysis by HCMV protease (in words) ([1]; 50 μM ester, 10 μg/mL protease): not hydrolyzed

— article PMC3616455 (Molecular Pharmaceutics, 2013)
